The values that follow come from ChEMBL document CHEMBL1134248, “1,4-Benzodiazepine peripheral cholecystokinin (CCK-A) receptor agonists” (2001).

Assay [1] is filed under the species Cavia porcellus. Description: Concentration at which 50% of the maximal contraction was observed for % CCK. In kind it is functional. The procedure, abridged:
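Isolated guinea pig gallbladder strips incubated with test ligand 30 min at 37 °C; contraction read as efficacy relative to CCK-8 (1 µM) = 100%. Single-concentration efficacy taken at 30 µM. Full dose–response curves run for ligands giving >40% of the CCK-8 response; ED50 is the concentration giving 50% of maximal contraction. Agonism checked for reversal by CCK-A antagonist MK-329.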

The subject of assay [2] is Rattus norvegicus. Description: In vivo anoretic efficacy in the rat conditioned feeder assay measured as dose that produced half maximal response. The class given is functional. The gist of the method:
(§1)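 Fasted rats in a conditioned-feeder model, dosed intraperitoneally; food intake measured at 30 min versus control animals. %Max is the percentage reduction in intake at 10 µmol/kg (CCK-8 at 0.5 µmol/kg). ED50 is the dose producing 50% of the maximal response seen at 10 µmol/kg.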

The test system of assay [3] is Rattus norvegicus. Description: Percentage maximal response in rats at 10 umol/kg administered intraperitoneally. In kind it is functional. The gist of the method:
as §1

The species entered for assay [4] is Cavia porcellus. Description: In vitro functional efficacy determined by maximal contraction of isolated guinea pig gallbladder at 1 uM concentration of compound relative to CCK-8 at 1 uM. The gist of the method:
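Isolated guinea pig gallbladder exposed to test ligand for 30 min at 37 °C. Maximal contraction at a single compound concentration is expressed relative to the CCK-8 contraction, set at 100%. Selective CCK-A antagonist MK-329 was used to check reversal of agonist responses.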

The inhibition is the share of the control response that was lost under treatment.

Structures are written as SMILES.

The compound `CC(C)N(C(=O)CN1C(=O)C(Cc2c[nH]c3ccccc23)N=C(c2ccccc2)c2ccccc21)c1ccccc1` (configuration not stated) yielded an ED50 in assay [1] of 41 nM.
`COc1ccc(N(C(=O)CN2C(=O)C(NC(=O)Nc3ccccc3)N=C(C3CCCCC3)c3ccccc32)C(C)C)cc1` (configuration not stated): the ED50 in assay [1] is given as 233 nM.
On the same count and under the same terms, in the case of `COc1ccc(N(C(=O)CN2C(=O)C(NC(=O)Nc3ccccc3)[N+]([O-])=C(C)c3ccccc32)C(C)C)cc1` (configuration not stated) it was 202 nM.
With `COc1ccc(N(C(=O)CN2C(=O)C(NC(=O)Nc3ccccc3)[N+]([O-])=C(C3CCCCC3)c3ccccc32)C(C)C)cc1` (configuration not stated), the ED50 was 25 nmol/kg in assay [2] and 342 nM in assay [1]. Also, the Max in assay [3] amounted to 75%.
Turning to `COc1ccc(N(C(=O)CN2C(=O)C(NC(=O)Nc3cccc(C(=O)O)c3)[N+]([O-])=C(C3CCCCC3)c3ccccc32)C(C)C)cc1` (configuration not stated), the ED50 in assay [2] is 80 nmol/kg; in assay [1] it was 3 nM. This compound displayed a Max in assay [3] of 69%.
As to `COc1ccc(N(C(=O)CN2C(=O)C(NC(=O)c3cc4ccccc4[nH]3)[N+]([O-])=C(C3CCCCC3)c3ccccc32)C(C)C)cc1` (configuration not stated), the ED50 in assay [1] is reported as 131 nM.
`COc1ccc(N(C(=O)CN2C(=O)C(CC(=O)Nc3ccccc3)N=C(c3ccccc3)c3ccccc32)C(C)C)cc1` (configuration not stated) displayed an ED50 in assay [1] of 1100 nM.
Still for that read-out and setting: in the case of `COc1ccc(N(C(=O)CN2C(=O)C(NC(=O)Nc3ccccc3)N=C(C)c3ccccc32)C(C)C)cc1` (configuration not stated) it was 296 nM.
As for `COc1ccc(N(C(=O)CN2C(=O)C(Cc3n[nH]c4ccccc34)[N+]([O-])=C(c3ccccc3)c3ccccc32)C(C)C)cc1` (configuration not stated), the figures for the ED50 in assay [2] and in assay [1] were 150 nmol/kg and 13 nM, respectively. The Max in assay [3] was found to be 79%.
In the case of `COc1ccc(N(C(=O)CN2C(=O)C(NC(=O)Nc3cccc(C(=O)O)c3)N=C(c3ccccc3)c3ccccc32)C(C)C)cc1` (configuration not stated), the inhibition at 1 µM in assay [4] was found to be 27%.
On the same count and under the same terms, in the case of `COc1ccc(N(C(=O)CN2C(=O)C(Cc3n[nH]c4ccccc34)N=C(c3ccccc3)c3ccccc32)C(C)C)cc1` (configuration not stated) it was 27%.
